Like-named read-outs stand apart in the source and are kept apart here.

The text below walks through data of paper PMC4740292 (EBioMedicine, 2015).

For data set [1], the system named is HCVcc-Luc. Nature of the data set: Time-of-addition assay, HCVcc-Luc on Huh7.5.1 cells. It is filed as cell-based, Hepatitis C virus. As to conditions: 2 μM for 3 h, added at indicated time points. The gist of the method:
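Huh7.5.1 cells inoculated with HCVcc-Luc at 37 °C for 3 h. At set time points, test compound at 2 μM (or DMSO) added for 3 h, then removed. Cells kept a further 48 h at 37 °C before luciferase readout. Mean of n = 3 with s.d.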

The target in data set [2] is PHB1, PHB2, CRaf, Ras (Homo sapiens, UniProt P35232+Q99623). Nature of the data set: Western blotting of cellular PHB1, PHB2, CRaf and Ras in Huh7.5.1 cells. As to conditions: 20 nM, 1, 2 and 3 days. In kind it is cell-based. Background: In western blotting, separated proteins are transferred to a membrane and probed.
Sequence of PHB1, PHB2, CRaf, Ras (P35232 2-272 limits assumed): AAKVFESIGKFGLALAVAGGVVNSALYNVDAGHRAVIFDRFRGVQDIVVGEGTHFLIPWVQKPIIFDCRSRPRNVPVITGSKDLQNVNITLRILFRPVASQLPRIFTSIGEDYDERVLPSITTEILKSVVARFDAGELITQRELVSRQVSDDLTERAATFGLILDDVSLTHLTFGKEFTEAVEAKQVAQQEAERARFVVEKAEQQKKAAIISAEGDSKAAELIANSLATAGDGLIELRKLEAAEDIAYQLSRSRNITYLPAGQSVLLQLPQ
Sequence of PHB1, PHB2, CRaf, Ras (Q99623 2-299 limits assumed): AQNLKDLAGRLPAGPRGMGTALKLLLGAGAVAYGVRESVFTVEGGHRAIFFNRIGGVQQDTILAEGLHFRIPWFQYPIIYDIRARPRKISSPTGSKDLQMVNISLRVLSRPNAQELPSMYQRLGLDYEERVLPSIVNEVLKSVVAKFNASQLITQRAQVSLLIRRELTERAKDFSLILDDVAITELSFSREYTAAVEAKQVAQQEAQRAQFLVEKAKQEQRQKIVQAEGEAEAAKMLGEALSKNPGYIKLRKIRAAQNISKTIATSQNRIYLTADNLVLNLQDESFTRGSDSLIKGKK
Data set [3] deals with HCVpp. Kind of data set: HCVpp infection of primary human hepatocytes. It is filed as cell-based, Hepatitis C virus. As to conditions: pretreatment of PHHs at non-cytotoxic concentrations.
In data set [4] the test system is HCV replicon cell line 2-3(+). Kind of data set: HCV replicon cell line 2-3. In kind it is cell-based, Hepatitis C virus (Genotype 1b). As to conditions: 20 nM, 24, 48 or 72 hours, replicon cells. In general terms: A replicon is a self-replicating genome or part of one, used to study replication in cells.
In data set [5] the test system is JFH-1 genotype 2a infectious virus (HCVcc). As to conditions: for HCVcc infection / HCV entry inhibition (in words) / TI (CC50/EC50) / EC50: Huh7.5.1.
Data set [6] can be described thus: Human liver microsomal stability assay. It is filed as in vitro ADME. As to conditions: both, human liver microsomes, pH 7.4. On the technique in general: Liver microsomes are a subcellular fraction often used to study metabolism.
The target in data set [7] is cell surface PHB1 and 2 (Homo sapiens, UniProt P35232+Q99623). Nature of the data set: Cell surface biotinylation assay, Huh7.5.1 cells. In kind it is cell-based. As to conditions: 20 nM.
In data set [8] the target is PHB-CRaf interaction (Homo sapiens, UniProt P35232+Q99623). Nature of the data set: Co-IP of Flag-CRaf and V5-tagged PHB1 & 2 in 293T cells. In kind it is cell-based. As to conditions: 20 nM. The gist of the method:
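Flag-CRaf and V5-tagged PHB1 and PHB2 co-expressed in 293T cells by co-transfection. Cells left untreated or exposed to test compound at 20 nM, then immunoprecipitated with anti-Flag antibody. Co-precipitated PHB1/PHB2 and CRaf detected by immunoblotting.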

Data set [9] relates to CHIKVpp. Nature of the data set: CHIKVpp infection of Huh7.5.1 cells, luciferase assay. As to conditions: Huh7.5.1, Roc-A 10 nM, Fig. S3F. It is filed as cell-based, Chikungunya virus.
In data set [10] the test system is Huh7.5.1 cells. Nature of the data set: Cytotoxicity. In kind it is cell-based, human.
[11] abbreviates: compounds incubated with cells for a total of 3 h.
Setting [12] is: compounds incubated with cells for a total of 48 h.

Sequence of PHB-CRaf interaction (P35232 whole entry): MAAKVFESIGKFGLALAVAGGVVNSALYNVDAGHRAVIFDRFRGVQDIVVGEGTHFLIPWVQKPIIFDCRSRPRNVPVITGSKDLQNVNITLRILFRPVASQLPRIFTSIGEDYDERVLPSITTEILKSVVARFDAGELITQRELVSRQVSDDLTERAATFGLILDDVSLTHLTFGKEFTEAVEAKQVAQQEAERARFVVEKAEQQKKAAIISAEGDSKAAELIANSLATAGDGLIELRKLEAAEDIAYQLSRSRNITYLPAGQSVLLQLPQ
Sequence of PHB-CRaf interaction (Q99623 whole entry): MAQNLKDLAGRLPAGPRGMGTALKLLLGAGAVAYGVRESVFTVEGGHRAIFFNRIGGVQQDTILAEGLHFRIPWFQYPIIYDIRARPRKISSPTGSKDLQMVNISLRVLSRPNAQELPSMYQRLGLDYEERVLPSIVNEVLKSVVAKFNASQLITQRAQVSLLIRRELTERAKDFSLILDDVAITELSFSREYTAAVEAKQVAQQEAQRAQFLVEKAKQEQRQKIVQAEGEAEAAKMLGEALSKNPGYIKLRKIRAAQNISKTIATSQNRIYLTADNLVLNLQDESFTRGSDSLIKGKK

`CONC(=O)[C@H]1[C@@H](O)[C@@]2(O)c3c(OC)cc(OC)cc3O[C@@]2(c2ccc(OC)cc2)[C@@H]1c1ccccc1` [Compound E2, (-)-NH hydroxamate]: the “anti-HCV activity by time of addition” value in data set [1] was “appeared to inhibit HCV no matter when added”.

Usually half-life stands for the time needed for the level to fall by half in the phase considered. A lower half-life goes with rapid decline. In the case of `COc1ccc([C@@]23Oc4cc(OC)cc(OC)c4[C@]2(O)[C@H](O)[C@H](C(=O)N(C)C)[C@H]3c2ccccc2)cc1` [Roc-A, rocaglamide A], the “PHB1, 2, Ras and CRaf total protein level” value in [2] is “decreased PHB1, 2, Ras, and CRaf at the total protein level”. In addition, the “HCVpp entry (in words)” value in data set [3] is listed as “suppressed HCVpp entry”. The “HCV RNA replication or protein translation” value in [4] was “did not inhibit HCV RNA replication or protein translation”. In addition, the “HCVcc infection / HCV entry inhibition (in words)” value in data set [5] is “significantly reduced”. This molecule also displayed a half-life at 1 µM in data set [6] of 37 min. Besides, the “cell surface expression of PHB1 and 2” value in data set [7] is “decreased the cell surface expression of PHB1 and 2”. Also, in [8], the PHB-CRaf interaction result is “disrupted the PHB-CRaf interaction”. Moreover, the CHIKVpp infection entry in data set [9] is “significantly reduced”.

The term EC50 denotes the midpoint of the concentration-response curve. Read a high EC50 as a need for much substance. As usually defined, the CC50 is the concentration that lowers cell viability or growth by half. High values mean lower toxicity to the cells, low ones greater toxicity to the cells. In the case of (+)-aglaroxin C, the “TI (CC50/EC50)” value in [5] (3 h incubation) came to 5a. The molecule further registered an EC50 in data set [5] (setting [11]) of 20000 nM. The same molecule had a CC50 in data set [10] (setting [11]) of 100 µM.

In [5] (setting [11]), (+)-rocaglamide [(+) Roc-A] registered an EC50 of over 200000 nM. The molecule also yielded a CC50 in data set [10] (setting [11]) of 300 µM.

With (-)-aglaroxin C [(−)-Aglaroxin C], the “TI (CC50/EC50)” value in [5] (3 h incubation) turned out to be 60a. The “HCVcc infection / HCV entry inhibition (in words)” value in data set [5] was “active enantiomer for HCV viral entry inhibition”. Also, the response in data set [5] (setting [11]) was half-maximal at 200 nM (EC50). In [10] (setting [11]), half-maximal cytotoxicity (CC50) was put at 12 µM.

For (-)-rocaglamide [(−) Roc-A], the “TI (CC50/EC50)” value in [5] (3 h incubation) is listed as 50; in [5] (48 h incubation), 75. Besides, the “HCVcc infection / HCV entry inhibition (in words)” value in data set [5] is “stronger inhibition on HCV entry than the (+) enantiomer”. Moreover, the EC50 in data set [5] (setting [11]) turned out to be 1000 nM; in data set [5] (setting [12]) it was 4 nM. Also, the CC50 in data set [10] (setting [11]) is 50 µM; in [10] (setting [12]), 0.3 µM.

With (±)-aglaroxin C [(±) Aglaroxin C (C10)], the “TI (CC50/EC50)” value amounted to 100 in data set [5] (3 h incubation) and 500 in data set [5] (48 h incubation). Besides, the “half-maximum effective concentrations (EC50), in words” value in [5] (JFH-1 genotype 2a infectious virus in cell culture) is given as “picomolar”. Also, the EC50 was found to be 100 nM in data set [5] (setting [11]) and 0.04 nM in [5] (setting [12]). Further, the CC50 in data set [10] (setting [11]) was 10 µM; in data set [10] (setting [12]), 0.02 µM. Moreover, the “anti-HCV activity by time of addition” value in data set [1] is recorded as “maximal anti-HCV activity when added together with the virus but lost its activity when added 3 h after the infection was initiated”.
